{"source": "PubChem BioAssay", "note": "Unmarked numbers belong to inactive results. Activity calls are given as the source filed them.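 Rule for the calls: active = growth inhibition above a set limit, 3 SD over mean compound inhibition, in both replicates (cut at about 43% in these data); inconclusive = above the limit in only one replicate; inactive = at or below the limit in both replicates.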", "data": [{"assay": "S. cerevisiae growth inhibition in restrictive medium, OD615, pilot screen, restrictive growth control, yeast lifespan reduction project (AID 706);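 note: modified DeaD lifespan yeast strain shifted to restrictive glucose medium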", "conditions": "OD615, 48 h, at 10 µM, active compounds read high", "procedure,_shortened": "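Material: engineered S. cerevisiae DeaD strain / Medium: glucose-based CSMM-D restrictive medium / Compound: single dose of 10 µM compound final, 0.25% DMSO / Timing: 4 h pre-incubation, 48 h exposure at 30 °C / Technique: OD615 absorbance reading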", "values": [{"smiles": "O=C1C(O)CC2c3ccccc3CC3(CCCC3)N12", "note": "(stereo not given)", "growth inhibition": "-11.3%"}, {"smiles": "Cc1ccc(OCC(=O)n2nc(C)cc2C)c(Br)c1", "growth inhibition": "-0.465%"}, {"smiles": "Cc1c(C(=O)N2CCN(CCc3ccccc3)CC2)oc2ccccc12", "growth inhibition": "7.52%"}, {"smiles": "c1ccc2cc3[nH]c(CN4CCCCC4)nc3cc2c1", "growth inhibition": "-13.4%"}, {"smiles": "Cc1ccc(-n2nc(C)c3c(C)c(CCC(=O)NCc4ccco4)c(C)nc32)cc1", "growth inhibition": "-9.24%"}, {"smiles": "Cn1c(=O)c2c(nc(CN3CCOCC3)n2CCCO)n(C)c1=O", "growth inhibition": "-3.44%"}, {"smiles": "CCCCNC(=O)c1ccc2nc(-c3ccco3)c(-c3ccco3)nc2c1", "growth inhibition": "-6.49%"}, {"smiles": "Cc1ccnc(N2C(=O)c3ccccc3C2Nc2ccccc2Cl)c1", "note": "(stereo not given)", "growth inhibition": "-17.5%"}, {"smiles": "CN(CCNC(=O)Cn1c(=O)sc2ccccc21)Cc1ccccc1", "growth inhibition": "-7.1%"}, {"smiles": "CCOC(=O)c1c(C)oc2cc(Br)c(OC(C)C(=O)OCC)cc12", "note": "(stereo not given)", "growth inhibition": "-5.88%"}, {"smiles": "Oc1c(C(c2cccc(F)c2)N2CCN(Cc3ccccc3)CC2)sc2ncnn12", "note": "(stereo not given)", "growth inhibition": "3.16%"}, {"smiles": "O=C(C1CC(=O)N(C2CCCC2)C1)N1CCN(c2ccc(F)cc2)CC1", "note": "(stereo not given)", "growth inhibition": "1.6%"}, {"smiles": "CCCCCSc1nc2c(c(=O)[nH]c(=O)n2C)n1C(C)C", "growth inhibition": "-3.84%"}, {"smiles": "O=C(C(Cc1ccccc1)n1cccc1)N1CCc2ccccc21", "note": "(stereo not given)", "growth inhibition": "-9.65%"}, {"smiles": "CCOC(=O)C1=C(O)/C(=C/N(C)C)N=C1C", "growth inhibition": "5.5%"}, {"smiles": "Cc1cc(C(=O)NC2CCCC2)on1", "growth inhibition": "-21.1%"}, {"smiles": "Cc1onc(-c2ccccc2Cl)c1C(=O)NCc1ccc2c(c1)cc(C)n2C", "growth inhibition": "-12.7%"}, {"smiles": "CCN(CCCNC(=O)Cn1cc2c(n1)CCCC2)c1cccc(C)c1", "growth inhibition": "3.35%"}, {"smiles": "COc1ccc(C2NC(=O)c3n[nH]c(C)c32)c(OC)c1", "note": "(stereo not given)", "growth inhibition": "7.6%"}, {"smiles": "S=c1nc(-c2ccccc2)n(CCCn2ccnc2)c2c1CCCC2", "growth inhibition": "-0.21%"}, {"smiles": "CC1CCN(CC(C)OC(=O)c2ccc3c(c2)OCCO3)CC1", "note": "(stereo not given)", "growth inhibition": "6.58%"}, {"smiles": "CCN1CCCC(NC(=O)c2scc3c2CCCC3)C1", "note": "(stereo not given)", "growth inhibition": "-5.2%"}, {"smiles": "Cc1ccc(CNC(=O)CCS(=O)(=O)c2cccc3nsnc23)cc1", "growth inhibition": "-1.48%"}, {"smiles": "COC(=O)C1(C)NC(=O)c2ccccc2N1", "note": "(stereo not given)", "growth inhibition": "-7.71%"}, {"smiles": "COC(=O)c1ccccc1NS(=O)(=O)c1cn(C)c(=O)n(C)c1=O", "growth inhibition": "-6.46%"}, {"smiles": "CCOC(=O)c1ccc(NC(=O)CCC(=O)OC)cc1", "growth inhibition": "-1.83%"}, {"smiles": "COCCNS(=O)(=O)c1cccc2cccnc12", "growth inhibition": "12.8%"}, {"smiles": "CCOC(=O)N1CCC(NC(=O)C2CCCCN2S(=O)(=O)c2ccc(F)cc2)CC1", "note": "(stereo not given)", "growth inhibition": "-1.21%"}, {"smiles": "COc1cc(NC(=O)C2CCCC2)c(OC)cc1Cl", "growth inhibition": "-12%"}, {"smiles": "CC(=O)NC(CCS(C)(=O)=O)C(=O)Nc1cc(Cl)ccc1Cl", "note": "(stereo not given)", "growth inhibition": "-17.2%"}, {"smiles": "COc1cc(NC(=O)Cn2ncc3c2-c2ccccc2OC3)cc(OC)c1OC", "growth inhibition": "6.98%"}, {"smiles": "COc1ccccc1-c1nnc(NC(=O)C(C)SC2=NCCS2)s1", "note": "(stereo not given)", "growth inhibition": "48.7% (active)"}, {"smiles": "C=CCn1c(=NC(=O)C2CC2)sc2cc(NC(C)=O)ccc21", "growth inhibition": "-3.58%"}, {"smiles": "Cc1nc(N2CCN(C)CC2)c2sc(=S)n(-c3ccccc3)c2n1", "growth inhibition": "-1.67%"}, {"smiles": "CC(=O)Nc1sc(N)nc1-c1ccccc1", "growth inhibition": "16.2%"}, {"smiles": "CCCc1cc(C(=O)Nc2sc3c(c2C(=O)OCC)CCCC3)no1", "growth inhibition": "-10.2%"}, {"smiles": "CCCCN(C)CCNC(=O)Cn1c(=O)sc2ccccc21", "growth inhibition": "4.21%"}, {"smiles": "COc1cccc(C(=O)NCC(c2cccnc2)N2CCN(c3ccccc3OC)CC2)c1", "note": "(stereo not given)", "growth inhibition": "-13.1%"}, {"smiles": "COc1ccc(CSc2nnnn2Cc2ccccc2)cc1OC", "growth inhibition": "1.64%"}, {"smiles": "COc1ccc(NC(=O)Nc2cccc(OC)c2)cc1", "growth inhibition": "-19.4%"}]}]}
